Calls of active or inactive are those of the source. No cut-off for these calls is given here.
How the values were obtained:
[1] = molecular target: T1, 5-hydroxytryptamine receptor 2B (Homo sapiens, UniProt P41595); test: Agonist activity at human recombinant 5HT2B receptor expressed in CHOK1 cells at 0.0001 to 10 uM by FLIPR assay; format: functional, cell-based; settings: CHO-K1
[2] = molecular target: T2, 5-hydroxytryptamine receptor 1A (Homo sapiens, UniProt P08908); test: Displacement of [3H]LSD from human cloned 5HT1A receptor expressed in human HeLa cells; format: cell-based
T2 sequence (P08908 whole entry): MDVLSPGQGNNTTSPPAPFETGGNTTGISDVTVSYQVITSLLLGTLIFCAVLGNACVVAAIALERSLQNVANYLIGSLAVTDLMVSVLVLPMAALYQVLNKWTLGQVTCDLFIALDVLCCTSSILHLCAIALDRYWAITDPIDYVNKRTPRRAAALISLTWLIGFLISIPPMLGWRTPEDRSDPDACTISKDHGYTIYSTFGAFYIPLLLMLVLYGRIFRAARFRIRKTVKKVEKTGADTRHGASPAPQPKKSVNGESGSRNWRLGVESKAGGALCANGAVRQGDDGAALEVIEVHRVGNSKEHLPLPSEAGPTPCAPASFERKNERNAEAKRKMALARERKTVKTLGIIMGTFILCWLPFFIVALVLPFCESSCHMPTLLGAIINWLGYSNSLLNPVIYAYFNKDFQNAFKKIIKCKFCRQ

[3] = molecular target: 5-hydroxytryptamine receptor 1D (Homo sapiens, UniProt P28221); test: Displacement of [3H]LSD from human cloned 5HT1D receptor expressed in human HeLa cells; format: cell-based
[4] = molecular target: T3, 5-hydroxytryptamine receptor 2C (Homo sapiens, UniProt P28335); test: Displacement of [3H]LSD from human cloned 5HT2C receptor expressed in human HeLa cells; format: cell-based
T3 sequence (P28335 whole entry): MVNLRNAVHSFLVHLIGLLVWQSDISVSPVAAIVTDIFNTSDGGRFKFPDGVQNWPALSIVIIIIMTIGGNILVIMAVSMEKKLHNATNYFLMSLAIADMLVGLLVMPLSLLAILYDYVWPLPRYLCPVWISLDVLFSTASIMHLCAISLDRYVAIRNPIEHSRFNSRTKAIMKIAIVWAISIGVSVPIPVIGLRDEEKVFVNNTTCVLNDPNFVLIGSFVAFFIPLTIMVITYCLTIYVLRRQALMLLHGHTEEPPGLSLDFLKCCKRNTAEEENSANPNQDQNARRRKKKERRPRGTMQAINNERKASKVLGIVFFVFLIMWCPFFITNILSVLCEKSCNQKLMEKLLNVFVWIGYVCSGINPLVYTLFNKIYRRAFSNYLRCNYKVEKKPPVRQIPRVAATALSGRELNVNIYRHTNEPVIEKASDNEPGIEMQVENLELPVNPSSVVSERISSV

[5] = molecular target: 5-hydroxytryptamine receptor 7 (Homo sapiens, UniProt P34969); test: Displacement of [3H]LSD from human cloned 5HT7 receptor expressed in human HeLa cells; format: cell-based
[6] = molecular target: T4, 5-hydroxytryptamine receptor 6 (Homo sapiens, UniProt P50406); test: Antagonist activity at human cloned 5HT6 receptor expressed in human HeLa cells by cyclase assay relative to control; format: functional, cell-based
D(2) dopamine receptor = D(2) dopamine receptor (Homo sapiens, UniProt P14416); test: Displacement of [3H]LSD from human cloned dopamine D2 receptor expressed in human HeLa cells; format: cell-based
[7] = molecular target: T1, 5-hydroxytryptamine receptor 2B; test: Displacement of [3H]LSD from human cloned 5HT2B receptor expressed in human HeLa cells; format: cell-based
[8] = molecular target: 5-hydroxytryptamine receptor 1B (Homo sapiens, UniProt P28222); test: Displacement of [3H]LSD from human cloned 5HT1B receptor expressed in human HeLa cells; format: cell-based
[9] = molecular target: T5, Alpha-2A adrenergic receptor (Homo sapiens, UniProt P08913); test: Displacement of [3H]LSD from human cloned alpha2A adrenergic receptor expressed in human HeLa cells; format: cell-based
T5 sequence (P08913 whole entry): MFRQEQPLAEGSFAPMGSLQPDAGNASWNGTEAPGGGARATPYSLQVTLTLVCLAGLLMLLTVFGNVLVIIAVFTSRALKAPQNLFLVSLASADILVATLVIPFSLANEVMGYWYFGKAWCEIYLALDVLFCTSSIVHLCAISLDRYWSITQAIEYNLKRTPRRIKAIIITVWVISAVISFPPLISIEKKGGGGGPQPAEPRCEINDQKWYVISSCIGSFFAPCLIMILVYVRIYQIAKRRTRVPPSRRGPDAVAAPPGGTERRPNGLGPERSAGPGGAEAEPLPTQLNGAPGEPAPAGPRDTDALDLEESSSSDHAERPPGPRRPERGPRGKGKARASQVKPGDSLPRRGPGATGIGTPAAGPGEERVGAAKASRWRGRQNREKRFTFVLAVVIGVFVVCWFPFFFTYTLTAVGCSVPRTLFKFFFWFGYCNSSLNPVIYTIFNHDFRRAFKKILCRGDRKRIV

[10] = molecular target: T4, 5-hydroxytryptamine receptor 6; test: Displacement of [3H]LSD from human cloned 5HT6 receptor expressed in human HeLa cells; format: cell-based
In short: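 Radioligand displacement of [3H]LSD from cloned human 5-HT6 receptor stably expressed in HeLa cells. All test substances were used as HCl salts. Ki was determined in triplicate.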

[11] = molecular target: T4, 5-hydroxytryptamine receptor 6; test: Antagonist activity at human cloned 5HT6 receptor expressed in human HeLa cells by cyclase assay; format: functional, cell-based
[12] = Ratio of drug level in brain to plasma in rat at 10 mg/kg, po; format: ADME, organism-based; set-up: dose 10 mg/kg, route oral; settings: read-out: BPR
[13] = Oral bioavailability in rat at 10 mg/kg; format: ADME, organism-based; settings: in vivo

T4 sequence (P50406 whole entry): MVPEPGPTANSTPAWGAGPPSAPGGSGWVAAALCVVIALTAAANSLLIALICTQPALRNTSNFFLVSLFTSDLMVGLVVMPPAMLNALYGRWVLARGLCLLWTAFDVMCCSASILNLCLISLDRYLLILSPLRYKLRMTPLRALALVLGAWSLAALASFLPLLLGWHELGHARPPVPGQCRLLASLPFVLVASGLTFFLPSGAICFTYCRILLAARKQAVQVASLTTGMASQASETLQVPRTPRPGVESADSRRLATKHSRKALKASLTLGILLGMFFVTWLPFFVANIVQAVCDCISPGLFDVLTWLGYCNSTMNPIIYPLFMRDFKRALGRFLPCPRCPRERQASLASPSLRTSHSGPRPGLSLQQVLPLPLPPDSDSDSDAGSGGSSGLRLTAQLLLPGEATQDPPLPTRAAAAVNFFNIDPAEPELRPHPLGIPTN
Sequence of 5-hydroxytryptamine receptor 1B (P28222 whole entry): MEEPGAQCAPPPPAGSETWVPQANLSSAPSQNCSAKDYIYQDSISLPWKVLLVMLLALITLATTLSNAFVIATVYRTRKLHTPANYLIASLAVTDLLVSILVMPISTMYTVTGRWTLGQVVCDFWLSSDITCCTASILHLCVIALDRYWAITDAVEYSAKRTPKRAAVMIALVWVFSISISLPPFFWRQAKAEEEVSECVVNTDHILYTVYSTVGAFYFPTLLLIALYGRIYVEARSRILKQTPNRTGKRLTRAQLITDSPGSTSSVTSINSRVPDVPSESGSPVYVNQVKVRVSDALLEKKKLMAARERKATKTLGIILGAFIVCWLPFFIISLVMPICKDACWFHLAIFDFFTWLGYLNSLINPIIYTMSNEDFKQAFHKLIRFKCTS
Sequence of 5-hydroxytryptamine receptor 1D (P28221 whole entry): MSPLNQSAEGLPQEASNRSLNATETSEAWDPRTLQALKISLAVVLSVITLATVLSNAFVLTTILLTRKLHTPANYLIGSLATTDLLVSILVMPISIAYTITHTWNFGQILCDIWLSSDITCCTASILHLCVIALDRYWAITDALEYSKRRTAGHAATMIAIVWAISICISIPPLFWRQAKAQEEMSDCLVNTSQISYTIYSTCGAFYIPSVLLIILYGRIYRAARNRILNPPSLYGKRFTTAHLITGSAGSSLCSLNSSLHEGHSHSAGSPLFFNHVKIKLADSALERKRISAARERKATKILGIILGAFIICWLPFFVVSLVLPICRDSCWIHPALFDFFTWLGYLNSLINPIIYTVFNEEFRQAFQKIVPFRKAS
Sequence of 5-hydroxytryptamine receptor 7 (P34969 whole entry): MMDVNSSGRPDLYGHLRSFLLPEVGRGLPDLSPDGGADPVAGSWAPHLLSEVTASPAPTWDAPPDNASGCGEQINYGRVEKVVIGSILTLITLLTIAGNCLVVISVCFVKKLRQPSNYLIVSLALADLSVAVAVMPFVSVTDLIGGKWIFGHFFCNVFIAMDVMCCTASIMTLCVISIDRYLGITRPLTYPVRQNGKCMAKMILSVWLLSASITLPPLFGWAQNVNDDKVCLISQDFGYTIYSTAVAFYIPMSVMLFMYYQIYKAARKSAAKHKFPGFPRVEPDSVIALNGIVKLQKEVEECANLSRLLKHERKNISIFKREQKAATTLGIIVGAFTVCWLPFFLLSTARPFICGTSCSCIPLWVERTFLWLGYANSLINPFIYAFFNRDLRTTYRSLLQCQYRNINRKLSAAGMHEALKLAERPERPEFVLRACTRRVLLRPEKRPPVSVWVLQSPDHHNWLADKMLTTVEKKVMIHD
Sequence of D(2) dopamine receptor (P14416 whole entry): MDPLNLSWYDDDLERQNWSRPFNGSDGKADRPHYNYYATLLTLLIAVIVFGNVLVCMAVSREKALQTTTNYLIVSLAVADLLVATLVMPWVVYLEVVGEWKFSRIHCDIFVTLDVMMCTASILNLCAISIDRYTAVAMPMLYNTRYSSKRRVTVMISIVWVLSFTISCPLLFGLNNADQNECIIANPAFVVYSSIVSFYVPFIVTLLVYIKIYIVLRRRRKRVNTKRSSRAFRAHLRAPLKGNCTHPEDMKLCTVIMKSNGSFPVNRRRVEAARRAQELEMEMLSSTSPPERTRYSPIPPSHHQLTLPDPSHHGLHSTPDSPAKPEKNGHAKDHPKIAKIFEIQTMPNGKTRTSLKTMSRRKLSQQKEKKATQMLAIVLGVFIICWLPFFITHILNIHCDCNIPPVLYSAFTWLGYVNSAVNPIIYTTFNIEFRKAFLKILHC
T1 sequence (P41595 whole entry): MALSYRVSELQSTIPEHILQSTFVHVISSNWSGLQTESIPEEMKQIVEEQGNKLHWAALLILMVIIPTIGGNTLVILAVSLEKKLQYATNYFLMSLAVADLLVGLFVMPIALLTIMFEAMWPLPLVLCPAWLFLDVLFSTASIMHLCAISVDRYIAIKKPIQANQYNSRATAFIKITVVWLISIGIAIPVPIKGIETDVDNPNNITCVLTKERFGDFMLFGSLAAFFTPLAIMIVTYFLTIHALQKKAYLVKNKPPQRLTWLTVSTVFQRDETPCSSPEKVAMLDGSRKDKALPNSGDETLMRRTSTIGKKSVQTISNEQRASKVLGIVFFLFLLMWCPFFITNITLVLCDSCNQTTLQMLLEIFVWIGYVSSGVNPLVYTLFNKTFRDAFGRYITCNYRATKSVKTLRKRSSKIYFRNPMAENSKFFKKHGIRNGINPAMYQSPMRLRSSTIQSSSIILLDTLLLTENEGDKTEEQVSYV

Imax [6]	Ki [10]	IC50 [11]	Structure (SMILES)	other results
100%			CC(C)Cn1nc(S(=O)(=O)c2cccc3ccccc23)c2cc(N3CCNCC3)ccc21	Activity [1]: inactive; Ki [2]: > 5 µM; Ki [3]: > 5 µM; Ki [4]: 1880 nM; Ki [5]: > 5000 nM; Ki (D(2) dopamine receptor): 1900 nM; Ki [7]: 281 nM; Ki [8]: > 5 µM; Ki [9]: > 5 µM
99%	1.9 nM	8.8 nM	CN1CCN(c2ccc3[nH]nc(S(=O)(=O)c4ccccc4)c3c2)CC1	Activity [1]: inactive; Ki [2]: > 5 µM; Ki [3]: > 5 µM; Ki [4]: 3070 nM; Ki [5]: 753 nM; Ki (D(2) dopamine receptor): 355 nM; Ki [7]: 978 nM; Ki [8]: > 5 µM; Ki [9]: > 5 µM
	110 nM		O=S(=O)(c1ccc(Cl)cc1)c1n[nH]c2cc(N3CCNCC3)ccc12	
98%	1.8 nM		CC(C)n1nc(S(=O)(=O)c2cccc3ccccc23)c2cc(N3CCN(C)CC3)ccc21	
99%	1.7 nM	132 nM	CN1CCN(c2ccc3[nH]nc(S(=O)(=O)c4cccc(F)c4)c3c2)CC1	
100%	1.1 nM	57 nM	COc1cccc(S(=O)(=O)c2n[nH]c3ccc(N4CCN(C)CC4)cc23)c1	
100%			O=S(=O)(c1cccc2ccccc12)c1nn(Cc2ccccc2)c2ccc(N3CCNCC3)cc12	Activity [1]: inactive; Ki [2]: > 5 µM; Kp [12]: > 0.5; Ki [3]: > 5 µM; Ki [4]: 1070 nM; Ki [5]: > 5000 nM; bioavailability [13]: > 50%; Ki (D(2) dopamine receptor): 605 nM; Ki [7]: 141 nM; Ki [8]: > 5 µM; Ki [9]: > 5 µM
	22 nM		O=S(=O)(c1cccc2ccccc12)c1n[nH]c2cc(N3CCNCC3)ccc12	
100%	1.7 nM		CN1CCN(c2ccc3c(c2)c(S(=O)(=O)c2cccc4ccccc24)nn3C)CC1	
100%	3.2 nM		Cn1nc(S(=O)(=O)c2ccccc2)c2cc(N3CCNCC3)ccc21	
	124 nM		COc1ccc(S(=O)(=O)c2n[nH]c3cc(N4CCNCC4)ccc23)cc1	
100%	8.1 nM	108 nM	CN1CCN(c2ccc3[nH]nc(S(=O)(=O)c4ccc(Cl)cc4)c3c2)CC1	
	27 nM		Cc1ccc(S(=O)(=O)c2n[nH]c3cc(N4CCNCC4)ccc23)cc1	
100%	1.6 nM	8 nM	CN1CCN(c2ccc3[nH]nc(S(=O)(=O)c4cccc5ccccc45)c3c2)CC1	Activity [1]: inactive; Ki [2]: > 5 µM; Ki [3]: > 5 µM; Ki [4]: > 5000 nM; Ki [5]: 579 nM; bioavailability [13]: 5%; Ki (D(2) dopamine receptor): 334 nM; Ki [7]: 601 nM; Ki [8]: > 5 µM; Ki [9]: > 5 µM
	207 nM		O=S(=O)(c1ccc(C(F)(F)F)cc1)c1n[nH]c2cc(N3CCNCC3)ccc12	
100%		544 nM	COc1ccc(S(=O)(=O)c2n[nH]c3ccc(N4CCN(C)CC4)cc23)cc1	
100%	4.6 nM	17 nM	CN1CCN(c2cccc3c(S(=O)(=O)c4cccc5ccccc45)n[nH]c23)CC1	

Imax [6]	Ki [10]	IC50 [11]	Structure (SMILES)	other results
100%	0.9 nM	38 nM	Cc1cccc(S(=O)(=O)c2n[nH]c3ccc(N4CCN(C)CC4)cc23)c1	
100%	1.4 nM		CC(C)Cn1nc(S(=O)(=O)c2cccc3ccccc23)c2cc(N3CCN(C)CC3)ccc21	
100%	2.9 nM		CCn1nc(S(=O)(=O)c2ccccc2)c2cc(N3CCNCC3)ccc21	
100%	4.9 nM	112 nM	Cc1ccc(S(=O)(=O)c2n[nH]c3ccc(N4CCN(C)CC4)cc23)cc1	
100%	1.7 nM		CCn1nc(S(=O)(=O)c2cccc3ccccc23)c2cc(N3CCN(C)CC3)ccc21	
100%	5.5 nM	54 nM	CN1CCN(c2ccc3[nH]nc(S(=O)(=O)c4ccccc4F)c3c2)CC1	
100%			CCn1nc(S(=O)(=O)c2cccc3ccccc23)c2cc(N3CCNCC3)ccc21	
98%	5.2 nM	467 nM	CN1CCN(c2ccc3[nH]nc(S(=O)(=O)c4ccc(F)cc4)c3c2)CC1	
100%	2.6 nM	40 nM	CN1CCN(c2ccc3[nH]nc(S(=O)(=O)c4c(Cl)cccc4Cl)c3c2)CC1	
	48 nM		O=S(=O)(c1cccc2ccccc12)c1n[nH]c2cccc(N3CCNCC3)c12	
100%	1.8 nM		CCCn1nc(S(=O)(=O)c2cccc3ccccc23)c2cc(N3CCN(C)CC3)ccc21	
99%			Cn1nc(S(=O)(=O)c2cccc3ccccc23)c2cc(N3CCNCC3)ccc21	Activity [1]: inactive; Ki [2]: 1.78 µM; Ki [3]: 2.76 µM; Ki [4]: 3650 nM; Ki [5]: > 5000 nM; Ki (D(2) dopamine receptor): 2240 nM; Ki [7]: 87 nM; Ki [8]: 3.62 µM; Ki [9]: > 5 µM
100%			CN1CCN(c2ccc3c(c2)c(S(=O)(=O)c2cccc4ccccc24)nn3Cc2ccccc2)CC1	
100%	2.9 nM		CC(C)n1nc(S(=O)(=O)c2cccc3ccccc23)c2cc(N3CCNCC3)ccc21	Activity [1]: inactive; Ki [2]: > 5 µM; Ki [3]: > 5 µM; Ki [4]: 1080 nM; Ki [5]: > 5000 nM; Ki (D(2) dopamine receptor): 2040 nM; Ki [7]: 96 nM; Ki [8]: > 5 µM; Ki [9]: > 5 µM
100%		101 nM	CN1CCN(c2ccc3[nH]nc(S(=O)(=O)c4ccccc4Cl)c3c2)CC1	
	11 nM		O=S(=O)(c1cccc(F)c1)c1n[nH]c2cc(N3CCNCC3)ccc12	
100%	1 nM	62 nM	CN1CCN(c2ccc3[nH]nc(S(=O)(=O)c4cccc(Cl)c4)c3c2)CC1	

Structure (SMILES)	Imax [6]	Ki [10]	IC50 [11]	other results
Cc1ccc(S(=O)(=O)c2n[nH]c3cccc(N4CCNCC4)c23)cc1		134 nM		
O=S(=O)(c1ccc(Cl)cc1)c1n[nH]c2cccc(N3CCNCC3)c12		125 nM		
CN1CCN(c2ccc3[nH]nc(S(=O)(=O)c4cccs4)c3c2)CC1	96%	7.8 nM	331 nM	
COc1ccc(S(=O)(=O)c2n[nH]c3cccc(N4CCNCC4)c23)cc1		88 nM		
CCCn1nc(S(=O)(=O)c2cccc3ccccc23)c2cc(N3CCNCC3)ccc21			2.2 nM	
O=S(=O)(c1cccc(F)c1)c1n[nH]c2cccc(N3CCNCC3)c12		134 nM		
